Sampled rows, rich in hits. Any-hit rate of the full collection: about 6.1%.
RAM network inh = blocks the yeast RAM network; S. cerevisiae dse1pr::URA3 reporter, 5-FOA growth OD615, 2 d; analog-sensitive cbk1-as2 kinase mutant strain; inhibition, % at 50 µM; 1.8% of 190,000 active;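 active = inhibition above a set limit, 3 SD over mean compound inhibition, cut at about 8.4% in these data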;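 note: 0% = DMSO-only wells with no growth and 100% = 10 µM 1-NA-PP1 full growth; inhibition rescues growth on 5-FOA so higher OD means more RAM inhibition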
WT yeast gro inh = growth inhibition of WT yeast, mitochondrial fusion screen. mitochondrial fusion phenotypic screen, WT strain. 2.1% of 190,000 active. inhibition, % at 10 µM. AID 1362; in the data active = inhibition above about 58%; tested in S. cerevisiae
Measles CPE = protection of cells from measles virus; 1.5% of 140,000 active; Measles virus-infected cells, CPE protection, absorbance; protection (pct of control), % at 4 µM; AID 841; in the data active = protection mostly above about 24%, no sharp cut-off; inactive = mostly below about 26%
Yeast lifespan up = extends the lifespan of yeast | S. cerevisiae growth with nicotinamide, OD615; deaD strain in restrictive glucose medium | 0.68% of 130,000 active | inhibition of the nicotinamide effect, % at 10 µM | AID 775;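 active = inhibition above a set limit, placed 3 SD over the median of all compounds, cut at about 26% in these data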;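 note: 0% = nicotinamide-treated wells and 100% = cells grown without nicotinamide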
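Buffer or medium: CSMM-D glucose medium, restrictive; test system: modified budding yeast, DeaD strain; compound: single dose 10 µM compound, 0.25% DMSO; schedule: culture preincubation 4 h, compound exposure 48 h, both 30 °C; detection: optical density (absorbance) at 615 nm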
hDAT+cocaine = modulates human dopamine transporter uptake under cocaine; B-score at 10 µM; 1.3% of 110,000 active; LLC-PK1 hDAT cells, [14C]-dopamine uptake with cocaine IC80; actives deviate in either direction; Q01959;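 active = Z score or B-score, a plate-position-corrected score, falls beyond the plate's 99.7% confidence bounds, in either direction; inactive = both scores lie inside the 99.7% bounds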;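 note: scored against the spread of the other compound wells on the same plate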
Target sequence (Q01959 whole entry, looked up): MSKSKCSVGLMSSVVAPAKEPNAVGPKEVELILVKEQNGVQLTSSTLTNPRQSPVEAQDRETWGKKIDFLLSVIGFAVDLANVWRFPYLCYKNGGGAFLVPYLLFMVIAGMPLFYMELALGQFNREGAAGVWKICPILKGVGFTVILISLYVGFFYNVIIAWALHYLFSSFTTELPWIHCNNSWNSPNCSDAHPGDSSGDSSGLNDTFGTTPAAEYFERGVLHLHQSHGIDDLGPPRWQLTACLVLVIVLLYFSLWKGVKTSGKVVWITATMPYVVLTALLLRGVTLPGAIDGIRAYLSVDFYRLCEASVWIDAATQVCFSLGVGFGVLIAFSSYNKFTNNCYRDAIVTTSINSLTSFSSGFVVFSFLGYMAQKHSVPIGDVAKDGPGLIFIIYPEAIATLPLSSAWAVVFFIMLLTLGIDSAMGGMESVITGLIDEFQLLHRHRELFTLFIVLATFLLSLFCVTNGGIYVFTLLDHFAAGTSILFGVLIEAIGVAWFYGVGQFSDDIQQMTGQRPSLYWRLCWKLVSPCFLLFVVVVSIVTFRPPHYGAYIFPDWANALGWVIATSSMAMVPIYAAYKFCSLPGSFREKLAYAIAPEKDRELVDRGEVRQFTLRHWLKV
Yeast growth inh = chemicals that inhibit yeast BB579 growth in restrictive medium (lifespan-shortening candidates). inhibition, % at 10 µM. S. cerevisiae BB579 growth, OD615, 48 h. 0.51% of 140,000 active;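 active = inhibition above a set limit, 3 SD over the mean compound inhibition, cut at about 44% in these data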
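Material: Saccharomyces cerevisiae DeaD strain BB579, replicative lifespan model yeast; buffer or medium: CSMM-D restrictive synthetic medium containing dextrose (glucose); compound: 10 µM single dose, DMSO 0.25%; timing: 48 h compound exposure at 30 °C after 4 h preincubation; signal: turbidity as optical density at 615 nm; benchmarks: positive control amphotericin B 10 µg/mL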
RAM 5-FOA = RAM network inhibition, efflux-deficient strain | max inhibition, % | S. cerevisiae efflux-deficient reporter strain, 5-FOA growth OD615, 2 days | 1,200 tested, under 10 active | shares compounds with RAM network inh; call rule not given here;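 note: plate controls were vehicle for no effect and reference inhibitor for full effect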
The depositor's hits bear a star; . = no result given.

SMILES	RAM network inh	WT yeast gro inh	Measles CPE	Yeast lifespan up	hDAT+cocaine	Yeast growth inh	RAM 5-FOA
COc1ccc2[nH]cc(CCN)c2c1	-1	-13	9	-3	-0.32	-8	.
CCCCCn1c(=O)c(C(=O)Nc2cnccn2)c(O)c2ccccc21	12*	5	.	.	.	.	2
CCOC(=O)CC(NC(=O)C(Cc1ccc(N(CCCl)CCCl)cc1)NC(C)=O)C(=O)OCC (stereo not given)	4	-14	.	.	.	.	.
CCOC(=O)c1c(-c2ccc(OC)cc2)oc2ccc(OC(=O)N(C)C)cc12	14*	9	5	-15	-0.24	-43	1
CCOCCSc1nc2c(c(-c3cccs3)c1C#N)CC/C2=C/c1cccs1	12*	-18	7	7	.	-5	3
COC(=O)C1=C(c2ccccc2)C[C@@H]2CC[C@H]1N2C(=O)NCCCOC(C)C	.	.	.	.	-0.31	.	.
Cc1ccc(/C=C/C2=NN(Cc3ccc(Cl)c(Cl)c3)C(=O)CC2)cc1	12*	39	23	-5	-0.19	-49	4
Nc1ccccc1C(=O)OC1CSC1	0	14	20	-9	-0.48	-24	.
O=[N+]([O-])/C=C/c1c(OCc2ccccc2)ccc2ccccc12	13*	77*	-1	14	-0.26	-50	5
CC1CCc2c(sc3nc(CSc4n[nH]c(N)n4)[nH]c(=O)c23)C1 (stereo not given)	12*	0	10	1	.	-27	3
CC1Oc2cc3c(-c4c(O)cc(O)c5c(O)c6c(cc45)OC(C)C(C)C6=O)c(O)cc(O)c3c(O)c2C(=O)C1C (stereo not given)	.	.	.	.	-2.1	.	.
CCN1C(=O)/C(=C/c2ccc3c(c2)CCN3CCCCl)C(=O)NC1=S	16*	18	2	21	.	-38	5
CC(=NCCO)c1c(O)n(C2CCCCC2)c(=O)[nH]c1=O	2	-8	11	-4	-0.35	-19	.
CC[n+]1c(SC)ccc2cc(OC)ccc21	1	71*	13	13	.	-29	.
CCCCCCn1c(=O)c(C(=O)Nc2ccncc2)c(O)c2ccccc21	.	24	.	.	.	.	.
CCCC1COC(Cn2cncn2)(c2ccc(Cl)cc2Cl)O1 (stereo not given)	-1	11	16	-23	-0.083	94*	.
OC(c1cccc(Cl)c1)(c1cccc(Cl)c1)C1CN2CCC1CC2 (stereo not given)	0	-16	.	.	.	.	.
COCCCn1c(-c2ccc(OC)cc2)cc(C(=O)NC2CCCCCCC2)c1C	11*	55	14	2	.	-31	.
CCCCCn1c(=O)c(C(=O)Nc2nc(CC(=O)OCC)cs2)c(O)c2ccccc21	25*	-17	.	.	.	.	3
N#CC1=C(N)Oc2c(c(=O)oc3ccccc23)C1c1cccnc1 (stereo not given)	-1	-3	19	-5	-0.65	-14	.
CN(C(=O)Oc1ccc(Cl)c2cccnc12)c1ccccc1	1	-9	31*	3	.	-55	.
O=C(Nc1ccc(F)cc1)N1CC2CC(C1)c1cccc(=O)n1C2 (stereo not given)	-1	73*	11	-13	-1.1	-4	.
CCOP(=O)(OCC)C(Nc1cccc(C(F)(F)F)c1)c1ccc(Br)cc1 (stereo not given)	12*	80*	.	2	.	-7	1
CCn1c(O)c(C=Nc2ccc(S(N)(=O)=O)cc2)c(=O)n(CC)c1=S	6	7	12	3	.	-23	.
CCCCn1c(=O)c(C(=O)Nc2ccccc2)c(O)c2ccccc21	5	34	.	.	.	.	.
SMILES	RAM network inh	WT yeast gro inh	Measles CPE	Yeast lifespan up	hDAT+cocaine	Yeast growth inh	RAM 5-FOA
CN(C)c1ccc(/C=C/C=C2/C(=O)NC(=O)N(c3ccccc3)C2=O)cc1	26*	27	.	.	.	.	12
O=C(NCCO)c1nsnc1NCCCl	0	-1	.	.	.	.	.
CCOC(=O)C(O)(c1ccc(N(CC)S(=O)(=O)c2ccc(C)cc2)cc1)C(F)(F)F (stereo not given)	6	24	2	2	0.1	-63	.
COc1ccc(OC)c(N2C(=O)NC(=O)/C(=C/c3ccc([N+](=O)[O-])s3)C2=O)c1	-1	22	.	.	.	.	.
Cc1csc(=N)n1Cc1ccccc1	3	6	30	3	.	-28	.
CC(C)[C@H](CN(N=O)[C@@H](Cc1ccccc1)CN(C)N=O)N(CCc1ccccc1)N=O	13*	9	.	.	-0.29	.	4
CC(=O)CC(C)(C)n1c[n+](C)nn1	2	21	7	-13	0.17	-24	.
CSc1ccc(CNC(C)C(O)c2ccccc2)cc1 (stereo not given)	1	18	.	.	.	.	.

Bioassay records (PubChem BioAssay)
